Measurements: ChEMBL document CHEMBL4002602, “Design, Synthesis of Novel, Potent, Selective, Orally Bioavailable Adenosine A2A Receptor Antagonists and Their Biological Evaluation” (J Med Chem, 2017)
Values after ≈ are worked out from the molar mass of the structure shown. Active and inactive are the calls of the source. The rule behind the calls is not given here.

Columns and labels:
[1] = Cmax in Wistar rat at 10 mg/kg administered via oral gavage by LC/MS/MS analysis; assay type: ADME, organism-based; design: dose 10 mg/kg, route oral; conditions: in vivo
Procedure, shortened: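 Fasted male Wistar rats given 10 mg/kg PO as a suspension in 1% Tween 80, 0.5% w/v NaCMC. Serial plasma sampling (K2EDTA) at 0.25–24 h, acetonitrile precipitation, LC/MS/MS. Non-compartmental analysis per animal; bioavailability calculated against the 3 mg/kg IV group; mean of n=4.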

[2] = target: T1, Adenosine receptor A2a (Homo sapiens, UniProt P29274); assay: Antagonist activity at human adenosine A2A receptor expressed in HEK293 cell membranes assessed as decrease in CGS-21680-induced cAMP level pretreated for 15 mins followed by agonist addition for 30 mins
[3] = Volume of distribution at steady state in Wistar rat at 3 mg/kg, iv by LC/MS/MS analysis; assay type: ADME, organism-based; conditions: in vivo, read-out: Vdss
Procedure, shortened: (§1)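 Male Wistar rats (230 ± 15 g), fasted overnight, given 3 mg/kg IV via tail vein as a solution (0.6 mg/mL, 5 mL/kg) in NMP-based vehicles with acetate buffer pH 4.2. Serial plasma sampling (K2EDTA) from 0.008 to 24 h. Acetonitrile precipitation, then LC/MS/MS. Non-compartmental analysis per animal; mean of n=4.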

[4] = target: T2, Adenosine receptor A2b (Homo sapiens, UniProt P29275); assay: Antagonist activity at human adenosine A2B receptor expressed in HEK293 cell membranes assessed as decrease in NECA/forskolin-induced cAMP level pretreated for 15 mins followed by agonist addition for 15 mins and subsequent forskolin stimulation measured after 30 mins; assay type: functional, cell-based
T2 sequence (P29275 whole entry): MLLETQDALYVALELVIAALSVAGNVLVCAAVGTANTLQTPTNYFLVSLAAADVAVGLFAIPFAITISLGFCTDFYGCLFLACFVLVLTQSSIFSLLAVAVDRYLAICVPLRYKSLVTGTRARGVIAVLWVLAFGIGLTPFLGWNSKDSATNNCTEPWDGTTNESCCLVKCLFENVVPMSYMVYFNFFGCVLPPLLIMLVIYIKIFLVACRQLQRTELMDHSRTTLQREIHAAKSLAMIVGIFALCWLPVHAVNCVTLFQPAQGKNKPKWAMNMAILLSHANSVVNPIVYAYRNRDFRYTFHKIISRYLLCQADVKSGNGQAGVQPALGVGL

[5] = test system: HepG2; assay: Cytotoxicity against human HepG2 cells; assay type: cell-based
[6] = Equilibrium aqueous solubility of the compound at pH 7.4 after 4 hrs; assay type: physicochemical; conditions: aqueous medium
[7] = target: CYP2C9 (Homo sapiens, UniProt P11712); assay: Inhibition of CYP2C9 in human liver microsomes at 5 to 25 uM using diclofenac as substrate preincubated for 5 mins with substrate followed by NADPH addition measured after 10 mins by LC-MS/MS analysis; assay type: ADME; conditions: human liver microsomes, probe diclofenac
[8] = test system: Rattus norvegicus; assay: Clearance in Wistar rat at 3 mg/kg, iv by LC/MS/MS analysis relative to hepatic blood flow; assay type: ADME, organism-based; conditions: in vivo
[9] = target: CYP2C19 (Homo sapiens, UniProt P33261); assay: Inhibition of CYP2C19 in human liver microsomes at 5 to 25 uM using (S)mephenytoin as substrate preincubated for 5 mins with substrate followed by NADPH addition measured after 40 mins by LC-MS/MS analysis; assay type: ADME; conditions: human liver microsomes, probe (S)-mephenytoin
[10] = Elimination half-life in Wistar rat at 3 mg/kg, iv by LC/MS/MS analysis; assay type: ADME, organism-based; conditions: in vivo, read-out: beta t1/2 (converted); procedure, shortened: as §1
[11] = target: T1, Adenosine receptor A2a; assay: Displacement of [3H]ZM241385 from human adenosine A2A receptor expressed in HEK293 cell membranes measured after 90 mins
Procedure, shortened: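 Competition binding on membranes from HEK-293 cells overexpressing human A1, A2A, A2B or A3, washed with ADA. Radioligands: [3H]-DPCPX 1 nM (A1), [3H]ZM241385 1 nM (A2A), [3H]-MRS-1754 1.6 nM (A2B), [3H]-HEMADO 2 nM (A3). Buffer was 50 mM Tris with EDTA and ADA; MgCl2 10 mM for A2A/A3; A2B at pH 6.5 with 5 mM MgCl2. Incubation 90 min at room temperature, then filtration. Nonspecific binding defined by NECA 100 μM. Ki values: mean of two experiments, triplicate points.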

[12] = target: T2, Adenosine receptor A2b; assay: Displacement of [3H]-MRS-1754 from human adenosine A2B receptor expressed in HEK293 cell membranes measured after 90 mins
[13] = target: T3, Adenosine receptor A2b (Homo sapiens) (UniProt P29275); assay: Displacement of [3H]-MRS-1754 from human adenosine A2B receptor expressed in HEK293 cell membranes at 1 uM measured after 90 mins relative to control
T3 sequence (whole entry): T2 sequence (P29275 whole entry)

[14] = target: T3, Adenosine receptor A2b (Homo sapiens); assay: Antagonist activity at human adenosine A2B receptor expressed in HEK293 cell membranes assessed as decrease in NECA/forskolin-induced cAMP level at 10 uM pretreated for 15 mins followed by agonist addition for 15 mins and subsequent forskolin stimulation measured after 30 mins; assay type: functional, cell-based
Procedure, shortened: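 Whole HEK-A2B cells were seeded overnight and then pretreated with 1 U/ml ADA for 90 min at 37 °C and 5% CO2. Compound was added for 15 min, then 70 nM NECA for 15 min, at room temperature with mixing in incomplete DMEM with ADA. cAMP was read by HTRF (620/665 nm). Compounds ran at 12 concentrations in triplicate, with 10 μM as the highest tested concentration.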

[15] = target: T4, Cytochrome P450 1A2 (Homo sapiens, UniProt P05177); assay: Inhibition of CYP1A2 in human liver microsomes at 5 to 25 uM using phenacetin as substrate preincubated for 5 mins with substrate followed by NADPH addition measured after 10 mins by LC-MS/MS analysis; assay type: ADME; conditions: microsomes, 10 min, 25 µM
T4 sequence (P05177 whole entry): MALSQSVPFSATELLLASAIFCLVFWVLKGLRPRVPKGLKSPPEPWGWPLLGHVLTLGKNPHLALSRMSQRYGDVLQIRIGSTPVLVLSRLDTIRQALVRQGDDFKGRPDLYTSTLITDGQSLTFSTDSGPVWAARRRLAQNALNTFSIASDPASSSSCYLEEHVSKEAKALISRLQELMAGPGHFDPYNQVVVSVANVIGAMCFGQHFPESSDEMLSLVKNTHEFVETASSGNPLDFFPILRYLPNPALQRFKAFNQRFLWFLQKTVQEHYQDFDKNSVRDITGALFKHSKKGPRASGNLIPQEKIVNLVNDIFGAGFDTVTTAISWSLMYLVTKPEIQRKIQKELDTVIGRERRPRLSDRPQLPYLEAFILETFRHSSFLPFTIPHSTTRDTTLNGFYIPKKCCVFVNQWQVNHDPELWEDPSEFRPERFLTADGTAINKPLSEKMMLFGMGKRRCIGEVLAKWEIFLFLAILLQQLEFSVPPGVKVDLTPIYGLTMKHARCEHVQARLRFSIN

[16] = target: Cytochrome P450 3A (Homo sapiens, UniProt P08684+P20815+Q9HB55+P24462); assay: Inhibition of CYP3A in human liver microsomes at 5 to 25 uM using testosterone as substrate preincubated for 5 mins with substrate followed by NADPH addition measured after 10 mins by LC-MS/MS analysis; assay type: ADME; conditions: microsomes, 10 min, 25 µM

T1 sequence (P29274 whole entry): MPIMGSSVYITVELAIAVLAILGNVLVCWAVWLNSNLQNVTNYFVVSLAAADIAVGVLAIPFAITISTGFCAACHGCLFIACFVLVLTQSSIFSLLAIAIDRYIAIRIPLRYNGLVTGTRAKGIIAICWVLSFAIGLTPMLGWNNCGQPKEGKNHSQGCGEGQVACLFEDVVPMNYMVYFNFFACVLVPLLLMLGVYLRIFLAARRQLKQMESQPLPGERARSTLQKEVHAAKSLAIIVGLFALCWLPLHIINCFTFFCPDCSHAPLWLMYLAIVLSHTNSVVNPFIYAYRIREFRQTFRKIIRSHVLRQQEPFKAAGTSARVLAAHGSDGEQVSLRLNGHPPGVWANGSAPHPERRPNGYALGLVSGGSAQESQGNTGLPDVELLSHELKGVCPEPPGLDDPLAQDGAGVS
Chain of CYP2C19 (P33261 whole entry): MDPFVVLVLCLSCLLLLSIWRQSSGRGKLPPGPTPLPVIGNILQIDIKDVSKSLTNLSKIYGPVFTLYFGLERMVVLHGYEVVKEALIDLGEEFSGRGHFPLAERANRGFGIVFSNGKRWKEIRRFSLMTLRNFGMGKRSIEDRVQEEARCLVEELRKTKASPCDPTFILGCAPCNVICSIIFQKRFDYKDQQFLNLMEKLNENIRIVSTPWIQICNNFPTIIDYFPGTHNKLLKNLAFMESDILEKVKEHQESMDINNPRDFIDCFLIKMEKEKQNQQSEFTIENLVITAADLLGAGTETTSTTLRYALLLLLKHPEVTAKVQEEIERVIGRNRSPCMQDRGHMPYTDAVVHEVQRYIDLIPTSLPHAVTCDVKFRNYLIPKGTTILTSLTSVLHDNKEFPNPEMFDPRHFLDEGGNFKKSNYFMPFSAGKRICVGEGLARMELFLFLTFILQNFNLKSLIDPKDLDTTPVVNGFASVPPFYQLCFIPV
Chain of CYP2C9 (P11712 whole entry): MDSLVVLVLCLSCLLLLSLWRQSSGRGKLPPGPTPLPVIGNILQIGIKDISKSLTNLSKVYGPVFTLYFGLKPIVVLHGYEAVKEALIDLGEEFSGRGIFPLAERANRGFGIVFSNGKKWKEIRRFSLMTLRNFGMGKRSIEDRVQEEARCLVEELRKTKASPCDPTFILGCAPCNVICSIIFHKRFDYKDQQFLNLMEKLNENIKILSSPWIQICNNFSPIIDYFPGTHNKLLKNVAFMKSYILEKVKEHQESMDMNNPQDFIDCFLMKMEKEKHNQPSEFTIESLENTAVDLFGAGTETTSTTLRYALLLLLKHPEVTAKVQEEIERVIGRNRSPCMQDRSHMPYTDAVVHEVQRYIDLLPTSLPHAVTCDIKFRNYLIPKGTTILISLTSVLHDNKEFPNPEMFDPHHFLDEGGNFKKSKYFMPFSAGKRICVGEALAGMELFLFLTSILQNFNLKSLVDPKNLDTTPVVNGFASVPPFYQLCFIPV

COc1ccc(N2CCOCC2)c2sc(NC(=O)C3(C)CCC(C)(O)CC3)nc12 (configuration not stated)
Cmax [1]: 5400 nM | Ki [2]: 0.25 nM | Vd [3]: 1.5 L/kg | Ki [4]: 2000 nM | IC50 [5]: > 100000 nM | solubility thermodynamic at 4 h [6]: 114 µM (≈ 47.8 µg/mL) | IC50 at 10 min [7]: > 25000 nM | clearance [8]: 60 to 65% | IC50 at 40 min [9]: > 25000 nM | half-life [10]: 0.6 h | Ki [11]: 8.6 nM | Ki [12]: 500 nM

COc1ccc(N2CCOCC2)c2sc(NC(=O)C(C)(C)Oc3ccc(F)cc3)nc12
Cmax [1]: 190 nM | Ki [2]: 4.2 nM | Vd [3]: 1.4 L/kg | inhibition [13]: 0% | Activity [14]: inactive | solubility thermodynamic at 4 h [6]: < 6 µM | inhibition (INH) [15]: Not Active | half-life [10]: 6.3 h | inhibition (INH) [16]: Not Active | Ki [11]: 13 nM | Ki [12]: 10000 nM

COc1ccc(N2CCOCC2)c2sc(NC(=O)C(C)(C)Oc3ccc(F)c(F)c3)nc12
Cmax [1]: 1330 nM | Ki [2]: 2.4 nM | Vd [3]: 2.1 L/kg | inhibition [13]: 34% | Activity [14]: inactive | solubility thermodynamic at 4 h [6]: < 6 µM | inhibition (INH) [15]: Not Active | half-life [10]: 5.5 h | inhibition (INH) [16]: Not Active | Ki [11]: 6.4 nM | Ki [12]: 5000 nM

COc1cnc(N2CCOCC2)c2sc(NC(=O)C(C)(C)Oc3ccc(F)cc3)nc12
Cmax [1]: 1100 nM | Ki [2]: 6.5 nM | Vd [3]: 2.1 L/kg | inhibition [13]: 24% | Ki [4]: 2000 nM | solubility thermodynamic at 4 h [6]: < 6 µM | inhibition (INH) [15]: Not Active | half-life [10]: 5.4 h | inhibition (INH) [16]: Not Active | Ki [11]: 3.4 nM | Ki [12]: 1400 nM

CCN(CC)C1CCC(C)(C(=O)Nc2nc3c(OC)ccc(N4CCOCC4)c3s2)CC1 (configuration not stated)
Cmax [1]: 2020 nM | Ki [2]: 0.2 nM | Vd [3]: 6.1 L/kg | Ki [4]: 650 nM | IC50 [5]: > 100000 nM | solubility thermodynamic at 4 h [6]: 1590 µM (≈ 731 µg/mL) | IC50 at 10 min [7]: > 50000 nM | clearance [8]: 60 to 65% | IC50 at 40 min [9]: > 50000 nM | half-life [10]: 2.4 h | Ki [11]: 2.1 nM | Ki [12]: 500 nM
